What was measured:
MT4 [1] = experiment: Compound was evaluated for inhibitory effect against MT-4 cells of HIV-1 at a concentration of 20(19.6) ug/mL (uM).; format: functional, Homo sapiens
Outline: (§1)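 HIV-1 (HTLV-III_B) infected MT-4 cells at multiplicity of infection 0.02, incubated with a range of compound concentrations for 4 days. Viable cells counted by MTT method. Per-concentration inhibition of virus-induced cytopathogenicity; values are means of two separate experiments.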

MT4 [2] = experiment: Compound was evaluated for inhibitory effect against MT-4 cells of HIV-2 at a concentration of 0.8(0.8) ug/mL (uM).; format: functional, Homo sapiens
Outline: (§2)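 HIV-2 (ROD strain) infected MT-4 cells at multiplicity of infection 0.02, incubated with a range of compound concentrations for 4 days. Viable cells counted by MTT method. Per-concentration inhibition of virus-induced cytopathogenicity; values are means of two separate experiments.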

MT4 [3] = experiment: Compound was evaluated for inhibitory effect against MT-4 cells of HIV-1 at a concentration of 100(98) ug/mL (uM).; format: functional, Homo sapiens; outline: as §1
MT4 [4] = experiment: Compound was evaluated for inhibitory effect against MT-4 cells of HIV-1 at a concentration of 0.8(0.8) ug/mL (uM).; format: functional, Homo sapiens; outline: as §1
[5] = biological target: Human immunodeficiency virus type 1 reverse transcriptase (Human immunodeficiency virus 1) (UniProt Q72547); experiment: Compound tested for % inhibition of cell-free HIV-1 Reverse Transcriptase at a concentration of 3.9 uM
Outline: (§3)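 HIV-1 RT came from disrupted, partially purified, concentrated virions. Reaction ran 30 min at 37 °C in 50 mM Tris-HCl pH 8.4 with 2 mM DTT, 100 mM KCl, 10 mM MgCl2, 0.1% Triton X-100, [methyl-3H]dTTP (1 µCi, 30 Ci/mmol), poly(rA)·oligo(dT) template and compound. It was stopped with 5% TCA, and precipitate was filter-collected and scintillation-counted. Variation was at most 10%.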

MT4 [6] = experiment: Compound was evaluated for inhibitory effect against MT-4 cells of HIV-2 at a concentration of 100(98) ug/mL (uM).; format: functional, Homo sapiens; outline: as §2
MT4 [7] = experiment: Cell viability at a concentration of 4(3.9) ug/mL (uM).; format: functional, Homo sapiens
MT4 [8] = experiment: Compound tested for its ability to reduce viability of mock-infected MT-4 cells.; format: functional; conditions: Homo sapiens, read-out: CD50 (the source's name)
Outline: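 Mock-infected MT-4 cells were incubated 4 days with a range of compound concentrations, and viability was read by MTT. CD50 is the 50% cytotoxic dose from reduced viability, given as the mean of two separate experiments.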

MT4 [9] = experiment: Cell viability at a concentration of 20(19.6) ug/mL (uM).; format: functional, Homo sapiens
MT4 [10] = experiment: Compound tested for its inhibition of HIV-1 induced cytopathogenicity in MT-4 cells.; format: functional; conditions: Homo sapiens, read-out: ED50 (the source's name)
Outline: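 MT-4 cells infected with HIV-1 (HTLV-III_B) at MOI 0.02 and incubated 4 days with a range of compound concentrations. Viable cells were counted by MTT. ED50 is the 50% antiviral dose from inhibition of virus-induced cytopathogenicity, given as the mean of two separate experiments.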

MT4 [11] = experiment: Cell viability at a concentration of 100(98) ug/mL (uM).; format: functional, Homo sapiens
[12] = biological target: Human immunodeficiency virus type 1 reverse transcriptase (Human immunodeficiency virus 1) (UniProt Q72547); experiment: Inhibitory dose at a concentration 490 uM cell-free HIV-1 Reverse Transcriptase
Outline: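 HIV-1 RT from disrupted, partially purified and concentrated virions. 37 °C for 30 min in 50 mM Tris-HCl pH 8.4, 2 mM DTT, 100 mM KCl, 10 mM MgCl₂, 0.1% Triton X-100, 1 µCi [methyl-³H]dTTP, 0.01 unit poly(rA)·oligo(dT). Stopped with 5% TCA; precipitate collected on glass-fiber filters and counted by scintillation. Means of two experiments; variation ≤10%.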

[13] = biological target: Human immunodeficiency virus type 1 reverse transcriptase (Human immunodeficiency virus 1) (UniProt Q72547); experiment: Compound tested for % inhibition of cell-free HIV-1 Reverse Transcriptase at a concentration of 490 uM; outline: as §3
MOLT-4 (Homo sapiens) = experiment: Compound tested for % inhibition of giant cell formation at a concentration of 98 uM
[14] = tested on: Human immunodeficiency virus 1; experiment: as above
MT4 [15] = experiment: Cell viability at a concentration of 0.8(0.8) ug/mL (uM).; format: functional, Homo sapiens
MT4 [16] = experiment: Compound was evaluated for inhibitory effect against MT-4 cells of HIV-2 at a concentration of 4(3.9) ug/mL (uM).; format: functional, Homo sapiens; outline: as §2
[17] = biological target: Human immunodeficiency virus type 1 reverse transcriptase (Human immunodeficiency virus 1) (UniProt Q72547); experiment: Compound tested for % inhibition of cell-free HIV-1 Reverse Transcriptase at a concentration of 19.6 uM; outline: as §3
MT4 [18] = experiment: Compound was evaluated for inhibitory effect against MT-4 cells of HIV-2 at a concentration of 20(19.6) ug/mL (uM).; format: functional, Homo sapiens; outline: as §2
MT4 [19] = experiment: Compound tested for its inhibition of HIV-2 induced cytopathogenicity in MT-4 cells.; format: functional; conditions: Homo sapiens, read-out: ED50 (the source's name)
Outline: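 MT-4 cells infected with HIV-2 (ROD) at MOI 0.02 and incubated 4 days with a range of compound concentrations. Viable cells were counted by MTT. ED50 is the dose giving 50% inhibition of virus-induced cytopathogenicity, given as the mean of two separate experiments.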

MT4 [20] = experiment: Compound was evaluated for inhibitory effect against MT-4 cells of HIV-1 at a concentration of 4(3.9) ug/mL (uM).; format: functional, Homo sapiens; outline: as §1
MT4 [21] = experiment: Compound was evaluated for inhibitory effect against MT-4 cells of HIV-2 at a concentration of 100(107) ug/mL (uM).; format: functional, Homo sapiens; outline: as §2
MT4 [22] = experiment: Compound was evaluated for inhibitory effect against MT-4 cells of HIV-1 at a concentration of 4(4.3) ug/mL (uM).; format: functional, Homo sapiens; outline: as §1
MT4 [23] = experiment: Compound was evaluated for inhibitory effect against MT-4 cells of HIV-1 at a concentration of 0.8(0.9) ug/mL (uM).; format: functional, Homo sapiens; outline: as §1
MT4 [24] = experiment: Compound was evaluated for inhibitory effect against MT-4 cells of HIV-2 at a concentration of 20(21.4) ug/mL (uM).; format: functional, Homo sapiens; outline: as §2
MT4 [25] = experiment: Compound was evaluated for inhibitory effect against MT-4 cells of HIV-2 at a concentration of 0.8(0.9) ug/mL (uM).; format: functional, Homo sapiens; outline: as §2
MT4 [26] = experiment: Compound was evaluated for inhibitory effect against MT-4 cells of HIV-1 at a concentration of 20(21.4) ug/mL (uM).; format: functional, Homo sapiens; outline: as §1
MT4 [27] = experiment: Cell viability at a concentration of 100(107) ug/mL (uM).; format: functional, Homo sapiens
[28] = biological target: Human immunodeficiency virus type 1 reverse transcriptase (Human immunodeficiency virus 1) (UniProt Q72547); experiment: Compound tested for % inhibition of cell-free HIV-1 Reverse Transcriptase at a concentration of 21.4 uM.
Outline: (§4)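 HIV-1 RT from partially purified, concentrated disrupted virions. Reaction at 37 °C for 30 min in 50 mM Tris-HCl pH 8.4, 2 mM DTT, 100 mM KCl, 10 mM MgCl2, 0.1% Triton X-100, with 1 µCi [methyl-3H]dTTP (30 Ci/mmol) and 0.01 unit poly(rA)·oligo(dT). Stopped with 5% TCA; precipitate collected on glass-fiber filters and counted by liquid scintillation. Experimental variation at most 10%.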

MT4 [29] = experiment: Cell viability at a concentration of 20(21.4) ug/mL (uM).; format: functional, Homo sapiens
MT4 [30] = experiment: Compound was evaluated for inhibitory effect against MT-4 cells of HIV-1 at a concentration of 100(107) ug/mL (uM).; format: functional, Homo sapiens; outline: as §1
[31] = biological target: Human immunodeficiency virus type 1 reverse transcriptase (Human immunodeficiency virus 1) (UniProt Q72547); experiment: Inhibitory dose at a concentration 535 uM cell-free HIV-1 Reverse Transcriptase; outline: as §4
[32] = biological target: Human immunodeficiency virus type 1 reverse transcriptase (Human immunodeficiency virus 1) (UniProt Q72547); experiment: Compound tested for % inhibition of cell-free HIV-1 Reverse Transcriptase at a concentration of 4.3 uM; outline: as §4
MT4 [33] = experiment: Cell viability at a concentration of 0.8(0.9) ug/mL (uM).; format: functional, Homo sapiens
MT4 [34] = experiment: Compound was evaluated for inhibitory effect against MT-4 cells of HIV-2 at a concentration of 4(4.3) ug/mL (uM).; format: functional, Homo sapiens; outline: as §2
MT4 [35] = experiment: Cell viability at a concentration of 4(4.3) ug/mL (uM).; format: functional, Homo sapiens
[36] = tested on: Human immunodeficiency virus 1; experiment: Compound tested for % inhibition of giant cell formation at a concentration of 107 uM
[37] = biological target: Human immunodeficiency virus type 1 reverse transcriptase (Human immunodeficiency virus 1) (UniProt Q72547); experiment: Compound tested for % inhibition of cell-free HIV-1 Reverse Transcriptase at a concentration of 535 uM; outline: as §4

O=S(=O)([O-])c1cc(O)c2c(NS(=O)(=O)c3ccc(-c4ccc(S(=O)(=O)Nc5cc(S(=O)(=O)[O-])cc6cc(S(=O)(=O)[O-])cc(O)c56)cc4)cc3)cc(S(=O)(=O)[O-])cc2c1.[Na+].[Na+].[Na+].[Na+]
Inhibition (MT4 [1]): 100%
Inhibition (MT4 [2]): 6%
Inhibition (MT4 [3]): 100%
Inhibition (MT4 [4]): 5%
inhibition [5]: 0%
Inhibition (MT4 [6]): 100%
Cell viability (MT4 [7]): 0
CC50 (MT4 [8]): > 100 µg/mL
Cell viability (MT4 [9]): 0
EC50 (MT4 [10]): 7.8 µg/mL
Cell viability (MT4 [11]): 0
ID50 [12]: 190 µg/mL
inhibition [13]: 100%
inhibition at 98 µM (MOLT-4 (Homo sapiens)): 100%
inhibition [14]: 100%
Cell viability (MT4 [15]): 0
Inhibition (MT4 [16]): 7%
inhibition [17]: 30%
Inhibition (MT4 [18]): 20%
EC50 (MT4 [19]): 37 µg/mL
Inhibition (MT4 [20]): 15%

O=C(CCCCCCCCCCC(=O)Nc1cc(S(=O)(=O)O)cc2cc(S(=O)(=O)[O-])cc(O)c12)Nc1cc(S(=O)(=O)O)cc2cc(S(=O)(=O)[O-])cc(O)c12.[Na+].[Na+]
Inhibition (MT4 [21]): 100%
CC50 (MT4 [8]): > 100 µg/mL
EC50 (MT4 [10]): 39 µg/mL
Inhibition (MT4 [22]): 2%
Inhibition (MT4 [23]): 0%
Inhibition (MT4 [24]): 4%
Inhibition (MT4 [25]): 3%
Inhibition (MT4 [26]): 14%
Cell viability (MT4 [27]): 0
inhibition [28]: 44%
Cell viability (MT4 [29]): 9
Inhibition (MT4 [30]): 100%
ID50 [31]: 160 µg/mL
inhibition [32]: 15%
EC50 (MT4 [19]): 43 µg/mL
Cell viability (MT4 [33]): 4
Inhibition (MT4 [34]): 3%
Cell viability (MT4 [35]): 5
inhibition [36]: 99%
inhibition [37]: 100%

Reference: ChEMBL document CHEMBL1125724, “Potential anti-AIDS agents. Synthesis and antiviral activity of naphthalenesulfonic acid derivatives against HIV-1 and HIV-2” (1991)
